Assay results from the RNAGym collection of RNA variant scans (doi:10.1038/s41586-018-0170-7).

B1: tRNA (parent)
chain: GUUCCGUUGGCGUAAUGGUAACGCGUCUCCCUCCUAAGGAGAAGACUGCGGGUUCGAGUCCCGUACGGAACG

Variants of: B1
Test: yeast fitness, log relative to wild type (ln ratio); higher = fitter; tRNA-Arg(CCU), competitive growth, 37 C, 1 M NaCl
Summary of the method: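 Two independent transformations put a combinatorial tRNA-Arg(CCU) variant library on a HIS3 centromeric plasmid into BY4742 lacking the chromosomal gene. Pools were grown in SC-HIS at 30 °C for 4 generations, then in SC-HIS 1M NaCl at 37 °C for ~6.5 generations (~26.5 h), with three outputs taken per input. Fitness compares a genotype's generations with the wild type's as a natural log ratio. Those generations are OD-scaled log2 output/input frequencies, inverse-variance weighted across replicates, from 125 bp paired-end Illumina counts.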

Variant | yeast fitness (ln)
U2G G6A C46U C66U C71U | -0.082
G6U C46U C66A A69G A70U | -0.302
G1A U2G G6A C27U C66U A69G A70G C71U | -0.402
U2C G6U A43C A69G C71U | -0.255
G1A G6U C27U C66U A69G A70U | -0.368
G6A C27U C46U C66U A69G | -0.0373
U2G G6U A43C C46U C71U | -0.198
G1A G6A C46U C66A C71U | -0.258
G1A U2C G6A C46U A69G A70G C71U | -0.0541
U2C A43C C66A A70G | -0.0552
U2C G6U A43C A69G A70U | -0.152
G1A G6U C27U A43C C46U A69G A70U C71U | -0.475
G1A U2G G6U C27U C66A A70U C71U | -0.168
A43C A69G A70U | -0.0328
U2C A43C C46U A69G | -0.182
G1A G6A A43C C66U A70G | -0.213
G1A U2C G6U C27U C46U A69G A70G | -0.176
U2G G6U C27U A69G A70U C71U | -0.515
G6U A43C C66U A70G | -0.273
U2C G6U A43C C46U A70U | -0.061
U2G G6A C46U A69G | -0.183

Variant | yeast fitness (ln)
U2G C46U C66A A69G A70G | -0.0404
U2G G6U C27U A43C A70U | -0.207
C27U A43C C66U A70U | -0.147
U2G C27U A43C C46U A69G A70U C71U | -0.295
U2C C27U C46U A69G C71U | -0.104
G1A C66U A70U | -0.105
G1A U2C G6U C27U C46U C66A A70G C71U | -0.0279
G6A A43C C46U C66A A70U | -0.119
G1A G6A C27U A43C C66U A70U C71U | -0.381
U2G G6U C27U A43C C66A C71U | -0.39
G1A U2C G6U C27U A43C C46U C66A A70G C71U | -0.0221
U2G G6U | -0.0233
C27U C46U C66U A69G A70U | -0.104
G1A U2G G6A A69G A70U C71U | -0.331
U2C G6A A70G C71U | -0.105
G1A G6A C66U C71U | -0.0242
U2C G6A C66U A69G A70U | -0.222
G1A G6A C46U A69G A70U | -0.0698
A43C C46U C66U A70U C71U | -0.211
G1A G6A C27U C46U A70U C71U | -0.258
U2G G6U C71U | -0.173

Variant | yeast fitness (ln)
U2G C66U A70G | -0.0789
G6A A43C C46U C66U C71U | -0.12
G1A U2C G6A C46U C66A A70G C71U | -0.105
G1A G6U C46U C66U | -0.0919
U2C G6A A43C C46U A70G | -0.0922
G1A U2G G6U C27U C46U A69G A70U C71U | -0.43
G1A G6U A43C C66U A69G A70U | -0.452
C27U C46U A70U | -0.0227
U2G G6A C27U C66A A70U | -0.126
G1A U2G C46U C66U A70U | -0.0831
U2G G6A A43C A70U C71U | -0.169
U2G G6U A43C C66A A70U | -0.0132
U2C G6A A43C A70G C71U | -0.129
U2C G6A A43C C71U | -0.0318
U2G A43C C66U A70G C71U | -0.22
G1A U2C G6A C27U C46U C71U | -0.157
G1A G6U C46U A70G C71U | -0.227
G1A C27U A43C C46U A70G | -0.147
U2G G6U C46U A69G | -0.157
G1A U2G C46U C66U A70G C71U | -0.161
G6U C27U C66A A69G A70U | -0.213

Variant | yeast fitness (ln)
G1A U2C A43C C66U A70U | -0.169
U2G G6U C27U C46U C66A A69G A70U | -0.0283
G1A G6U C27U A43C C66U A70U | -0.381
U2C G6A A43C A69G A70G | -0.0768
U2G G6U C27U A43C A69G A70U C71U | -0.484
U2G C27U A43C C46U C66U A69G A70G C71U | -0.249
C66A A69G A70G | -0.0347
G1A U2G C27U A43C C46U A69G | -0.212
G1A U2C C66A A70U C71U | -0.0883
U2G G6A A69G A70U | -0.265
C66A A69G | -0.0295
U2G G6U C46U A70U | -0.0198
G1A U2G C46U A70G | -0.103
G1A C27U C46U C66U A70G C71U | -0.223
C27U A43C C66A | -0.0618
U2C G6U C46U C66A A69G A70U | -0.143
G1A U2C G6A C27U A43C C46U A70G C71U | -0.149
G1A U2G G6A C66U A69G A70U C71U | -0.33
U2C G6A C27U C46U C66U A70G C71U | -0.0332
G1A U2G C27U C46U A70U C71U | -0.0144
U2G G6U A43C C46U A69G C71U | -0.221
